Screens (PubChem)
DSG3 Ab inh: human desmoglein-3 autoantibody binding inhibition; P32926; DSG3-coupled beads, scFv-anti-DSG3-GFP binding, flow cytometry; hits give low values; binding (percent of control), % at 10 µM; actives 0.48% (n = 310,000);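 active = binding more than 3 SD below its plate's average and above zero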;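 note: hits lower antibody fragment binding to DSG3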
CHT PAM: allosterically activates the human high affinity choline transporter; Q9GZV3; CHT-expressing cells, membrane potential dye, choline EC20; hits give high values; LV-AA mutant CHT in HEK293 cells; B-score at 10 µM; actives 0.49% (n = 310,000);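 active = initial fluorescence not abnormally high and integrated response B-score, plate-corrected, over 3 SD above library mean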
Target sequence (Q9GZV3 whole entry, looked up): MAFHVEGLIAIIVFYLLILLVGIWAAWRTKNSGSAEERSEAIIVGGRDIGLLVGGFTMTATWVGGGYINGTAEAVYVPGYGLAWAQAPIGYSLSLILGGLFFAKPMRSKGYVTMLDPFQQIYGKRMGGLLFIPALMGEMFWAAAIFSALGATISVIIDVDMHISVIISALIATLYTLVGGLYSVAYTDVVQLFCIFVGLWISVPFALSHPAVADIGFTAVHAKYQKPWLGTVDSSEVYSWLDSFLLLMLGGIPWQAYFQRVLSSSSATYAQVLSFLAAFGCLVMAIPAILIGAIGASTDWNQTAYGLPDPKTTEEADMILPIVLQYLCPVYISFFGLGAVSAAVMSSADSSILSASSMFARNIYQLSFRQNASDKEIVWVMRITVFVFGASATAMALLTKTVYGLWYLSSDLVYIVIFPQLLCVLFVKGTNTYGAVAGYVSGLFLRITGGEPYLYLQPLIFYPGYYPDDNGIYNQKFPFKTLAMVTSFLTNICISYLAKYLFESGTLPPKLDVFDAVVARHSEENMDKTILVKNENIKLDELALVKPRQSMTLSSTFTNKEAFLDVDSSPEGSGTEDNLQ
pCIP destab: compounds decreasing mouse p/CIP protein stability | Q05BA5 | F442A p/CIP-EGFP cells, EGFP fluorescence, 16 h | decrease of EGFP signal, % at 10 µM | actives 0.01% (n = 290,000);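 active = EGFP signal decrease of at least 30% at 10 µM or well 3 SD below plate mean, unless failing retest; inactive = the rest, including hits failing retest or dose response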
CHT inh: inhibitors of human choline transporter CHT; Q9GZV3; CHT-expressing cells, membrane potential dye, choline response; hits give low values; B-score at 10 µM; actives 0.86% (n = 310,000); AID 488975;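 active = B-score over 3 SD under the library average, and starting fluorescence ratio not unusually high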;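 note: choline stimulus applied at its EC90 after an EC20 pre-addition; B-score computed on integrated fluorescence ratio after choline addition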
GPR7 antag: antagonists of human GPR7 (neuropeptides B/W receptor 1) | P48145 | actives 1.1% (n = 290,000) | AID 1861 | inhibition, % at 4.4 µM | GPR7-expressing cells, fluorescence antagonist assay; in the data active = inhibition above about 16%, passing the limit was not always enough;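 note: cells stimulated with the agonist NPW; 0% = agonist with vehicle and 100% = vehicle without agonist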
T cell HTS: modulates CD8 T cell binding to vesicles; 2C CD8+ T cell-vesicle binding, flow cytometry; hits give low values; response (vesicle binding), % at 7 µM; actives 0.068% (n = 330,000);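 active = response, share of CD8 T cells binding vesicles, and their 90th percentile fluorescence all below set limits, cut at about 80% in these data, passing the limit was not always enough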;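 note: values below 100% mean blocked vesicle binding to the CD8+ T cells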
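Assay system – 2C mouse CD8+ T cells · Also added – QL9-loaded Drosophila micro-vesicles · Timing – Cell–vesicle co-incubation 1.5 h at 37 °C, staining 20 min on ice · Signal – flow cytometry of vesicle-bound cells · Measure – percent CD8+ FL2 mean versus row control · Controls – Peptide-free naked vesicles (low) and QL9 vesicles with 0.7% DMSO vehicle (high)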
GPR7 antag cf: human GPR7 antagonism, confirmation assay. shares compounds with GPR7 antag. GPR7-expressing cells, calcium fluorescence antagonist mode. inhibition, % at 4.4 µM. actives 52% (n = 2,400); in the data active = inhibition above about 24%;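 note: stimulated with the GPR7 agonist NPW; 0% = agonist plus vehicle and 100% = vehicle alone without agonist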
MCHR1 antagonist: counter-screen for GPR7 antagonists: antagonists of human MCHR1; shares compounds with GPR7 antag; MCHR1-expressing cells, fluorescence antagonist assay; inhibition, % at 4.4 µM; actives 62% (n = 2,400); AID 2148; in the data active = inhibition above about 22%;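 note: 0% = vehicle with agonist and 100% = vehicle without agonist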
* = called active by the depositor; ! = a repeat was not active. This is a sample that favours compounds with a hit; in the whole collection about 2.3% have one here.

Cc1ccccc1CC1(CO)CCCN(C(=O)c2ccccc2Cl)C1 (centres undefined) was read as DSG3 Ab inh 85, CHT PAM inactive, pCIP destab -3, CHT inh inactive, GPR7 antag 34*, T cell HTS 160, GPR7 antag cf 32* and MCHR1 antagonist 18.
Cc1ccc(SCC(=O)Nc2ccc(N3CCN(C)CC3)c(F)c2)c(C)c1 was read as DSG3 Ab inh 101, CHT PAM inactive, pCIP destab -2, CHT inh inactive, GPR7 antag 38*, T cell HTS 193, GPR7 antag cf 3 and MCHR1 antagonist 10.
For COc1cccc(C(c2cccc(OC)c2)c2ccccc2C(=O)O)c1 the results were DSG3 Ab inh 121.
CCOC(=O)Nc1cc(=O)c2ccccc2o1 was read as DSG3 Ab inh 94, CHT PAM inactive, pCIP destab -4, CHT inh inactive, GPR7 antag 21*, T cell HTS 236, GPR7 antag cf 3 and MCHR1 antagonist 19.
For CCCCN1C(=O)C(CC(=O)NCCc2ccccn2)CC(C(=O)N(C(C)C)C(C)C)=C1C (centres undefined) the results were DSG3 Ab inh 102.
Screening Cc1ccc(C(=O)Nc2ccccc2C(=O)N2CC(C)OC(C)C2)cc1 (centres undefined) returned DSG3 Ab inh 100.
For O=[N+]([O-])c1ccc(N2CCN(c3cccc(Cl)c3)CC2)nc1 the results were DSG3 Ab inh 101, CHT PAM inactive, pCIP destab -8, CHT inh inactive, GPR7 antag 51*, T cell HTS 238, GPR7 antag cf 29* and MCHR1 antagonist 70*.
`O=C(O)CNC(=O)CCN1C(=O)c2ccccc2C1=O` gave DSG3 Ab inh 100, CHT PAM inactive, pCIP destab -6, CHT inh inactive, GPR7 antag -4 and T cell HTS 212.
For COc1ccc(C/C(=N\OC(C)=O)c2ccc(OC)cc2)cc1 the results were DSG3 Ab inh 104, CHT PAM inactive, pCIP destab 1, CHT inh inactive, GPR7 antag 40*, T cell HTS 391, GPR7 antag cf 15 and MCHR1 antagonist 19.
Cc1nn(-c2ccccc2)nc1C(=O)Nc1cccc(C(=O)NC2CC2)c1 was read as DSG3 Ab inh 106.
Screening O=C(N/N=C/c1c[nH]c2ccccc12)c1ccccc1Cl returned DSG3 Ab inh 99, CHT PAM inactive, pCIP destab -9, CHT inh inactive, GPR7 antag 12 and T cell HTS 192.
`COc1ccc(-n2nc3c(c2NC(=O)COc2ccccc2)CS(=O)(=O)C3)cc1` gave CHT PAM inactive, pCIP destab -4, CHT inh inactive, GPR7 antag 9 and T cell HTS 180.
For CCOC(=O)c1ccc(NC(=O)Nc2ccc(F)cc2)cc1 the results were CHT PAM inactive, pCIP destab 0, CHT inh inactive, GPR7 antag 23*, T cell HTS 475, GPR7 antag cf 47* and MCHR1 antagonist 55*.
`CN1CCN(c2ccc(Cl)cc2NC(=O)/C=C/c2cccc(F)c2)CC1` gave DSG3 Ab inh 100, CHT PAM inactive, pCIP destab -3, CHT inh inactive, GPR7 antag 27*, T cell HTS 215, GPR7 antag cf 43* and MCHR1 antagonist 28*.
O=c1c2cc([N+](=O)[O-])ccc2sn1-c1ccccc1 was read as DSG3 Ab inh 66*.
For CCCn1c(=NC(=O)CS(=O)(=O)c2ccccc2)sc2cc(S(C)(=O)=O)ccc21 the results were DSG3 Ab inh 96, CHT PAM inactive, CHT inh inactive and T cell HTS 648.
